Reference: ChEMBL document CHEMBL4371031, “In Vitro Antiviral Activity of New Oxazoline Derivatives as Potent Poliovirus Inhibitors” (J Med Chem, 2019)
Active and inactive are the calls of the source. No cut-off for these calls is given here.

Key:
Assay type in all cases: functional, organism-based
Poliovirus 2 [1] = experiment: Antiviral activity against Human poliovirus 2 10233 infected in human HeLa cells assessed as reduction in virus-induced cytopathic effect after 72 hrs by crystal violet staining-based assay; conditions: Enterovirus C, 10233, HeLa
Method in brief: (§1)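 HeLa cells grown in MEM-10% FBS, seeded at 2x10^5 cells/mL in MEM-2% FBS and preincubated 24 h at 37°C, 5% CO2. Compound and virus were cross-titrated […] compound in 0.5 log10 steps (7-point curves), with duplicate wells and three replicate tests per virus. After 72 h at 37°C, cells were crystal violet stained and read at 590 nm. EC50 came from a four-parameter fit; if all virus dilutions gave >80% monolayer destruction, the value was […].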

Poliovirus 3 [2] = experiment: Antiviral activity against Poliovirus Sabin 3 infected in human HeLa cells assessed as reduction in virus-induced cytopathic effect after 72 hrs by crystal violet staining-based assay; conditions: Enterovirus C
Method in brief: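 HeLa cells grown in MEM-10% FBS, seeded at 2x10^5 cells/mL in MEM-2% FBS and held 24 h at 37°C, 5% CO2. Compound and virus were cross-titrated together on the cells starting at 10 µM compound, in 0.5 log10 steps, duplicate wells, three replicate tests per virus. Incubated 72 h at 37°C, stained with crystal violet, A590 read. EC50 from four-parameter fit.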

Poliovirus 1 [3] = experiment: Antiviral activity against Human poliovirus 1 Sabin 1 infected in human HeLa cells assessed as reduction in virus-induced cytopathic effect after 72 hrs by crystal violet staining-based assay; conditions: Enterovirus C, Sabin 1, HeLa; method in brief: as §1
Poliovirus 1 [4] = experiment: Antiviral activity against Human poliovirus 1 Mahoney infected in human HeLa cells assessed as reduction in virus-induced cytopathic effect after 72 hrs by crystal violet staining-based assay; conditions: Enterovirus C; method in brief: as §1
Poliovirus 1 [5] = experiment: Antiviral activity against Human poliovirus 1 10235 infected in human HeLa cells assessed as reduction in virus-induced cytopathic effect after 72 hrs by crystal violet staining-based assay; conditions: Enterovirus C, 10235, HeLa; method in brief: as §1
Poliovirus 1 [6] = experiment: Antiviral activity against Human poliovirus 1 10688 infected in human HeLa cells assessed as reduction in virus-induced cytopathic effect after 72 hrs by crystal violet staining-based assay; conditions: Enterovirus C, 10688, HeLa; method in brief: as §1
Poliovirus 3 [7] = experiment: Antiviral activity against Human poliovirus 3 10805 infected in human HeLa cells assessed as reduction in virus-induced cytopathic effect after 72 hrs by crystal violet staining-based assay; conditions: Enterovirus C, 10805, HeLa; method in brief: as §1
Poliovirus 2 [8] = experiment: Antiviral activity against Human poliovirus 2 MEF-1 infected in human HeLa cells assessed as reduction in virus-induced cytopathic effect after 72 hrs by crystal violet staining-based assay; conditions: Enterovirus C, MEF-1, HeLa; method in brief: as §1
Poliovirus 1 [9] = experiment: Antiviral activity against Human poliovirus 1 10240 infected in human HeLa cells assessed as reduction in virus-induced cytopathic effect after 72 hrs by crystal violet staining-based assay; conditions: Enterovirus C, 10240, HeLa; method in brief: as §1
Poliovirus 2 [10] = experiment: Antiviral activity against Poliovirus Sabin 2 infected in human HeLa cells assessed as reduction in virus-induced cytopathic effect at 1 uM treated 1 hr post infection and measured after 12 hrs by luminescence based assay
Method in brief: (§2)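 HeLa monolayers were infected with Sabin 2 at 100 CCID50 for 1 h at 37°C, then washed 3x. Drug was added at 0, 1, 2, 4, 6 or 8 h post-infection and left in place. At 12 h, virus was freeze-thawed 3x and titrated in 0.5 log10 dilutions (16 replicates) on HeLa cells for 5 days. CPE was read by ATP luminescence, titre calculated as CCID50 (Kärber); mean of three independent experiments.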

Poliovirus 1 [11] = experiment: Antiviral activity against Human poliovirus 1 10695 infected in human HeLa cells assessed as reduction in virus-induced cytopathic effect after 72 hrs by crystal violet staining-based assay; conditions: Enterovirus C, 10695, HeLa; method in brief: as §1
Poliovirus 2 [12] = experiment: Antiviral activity against Human poliovirus 2 10231 infected in human HeLa cells assessed as reduction in virus-induced cytopathic effect after 72 hrs by crystal violet staining-based assay; conditions: Enterovirus C, 10231, HeLa; method in brief: as §1
Poliovirus 2 [13] = experiment: Antiviral activity against Human poliovirus 2 10221 infected in human HeLa cells assessed as reduction in virus-induced cytopathic effect after 72 hrs by crystal violet staining-based assay; conditions: Enterovirus C, 10221, HeLa; method in brief: as §1
Poliovirus 2 [14] = experiment: Antiviral activity against Human poliovirus 2 P712 infected in human HeLa cells assessed as reduction in virus-induced cytopathic effect after 72 hrs by crystal violet staining-based assay; conditions: Enterovirus C; method in brief: as §1
Poliovirus 2 [15] = experiment: Antiviral activity against Human poliovirus 2 10227 infected in human HeLa cells assessed as reduction in virus-induced cytopathic effect after 72 hrs by crystal violet staining-based assay; conditions: Enterovirus C, 10227, HeLa; method in brief: as §1
Poliovirus 1 [16] = experiment: Antiviral activity against Human poliovirus 1 10241 infected in human HeLa cells assessed as reduction in virus-induced cytopathic effect after 72 hrs by crystal violet staining-based assay; conditions: Enterovirus C, 10241, HeLa; method in brief: as §1
Poliovirus 2 [17] = experiment: Antiviral activity against Poliovirus Sabin 2 infected in human HeLa cells assessed as reduction in virus-induced cytopathic effect after 72 hrs by crystal violet staining-based assay; conditions: Enterovirus C; method in brief: as §1
Poliovirus 1 [18] = experiment: Antiviral activity against Human poliovirus 1 10239 infected in human HeLa cells assessed as reduction in virus-induced cytopathic effect after 72 hrs by crystal violet staining-based assay; conditions: Enterovirus C, 10239, HeLa; method in brief: as §1
Poliovirus 2 [19] = experiment: Antiviral activity against Human poliovirus 2 10234 infected in human HeLa cells assessed as reduction in virus-induced cytopathic effect after 72 hrs by crystal violet staining-based assay; conditions: Enterovirus C, 10234, HeLa; method in brief: as §1
Poliovirus 1 [20] = experiment: Antiviral activity against Human poliovirus 1 10237 infected in human HeLa cells assessed as reduction in virus-induced cytopathic effect after 72 hrs by crystal violet staining-based assay; conditions: Enterovirus C, 10237, HeLa; method in brief: as §1
Poliovirus 2 [21] = experiment: Antiviral activity against Human poliovirus 2 10220 infected in human HeLa cells assessed as reduction in virus-induced cytopathic effect after 72 hrs by crystal violet staining-based assay; conditions: Enterovirus C, 10220, HeLa; method in brief: as §1
Poliovirus 2 [22] = experiment: Antiviral activity against Poliovirus Sabin 2 infected in human HeLa cells assessed as reduction in virus-induced cytopathic effect at 1 uM treated 6 hrs post infection and measured after 12 hrs by luminescence based assay; method in brief: as §2
Poliovirus 2 [23] = experiment: Antiviral activity against Poliovirus Sabin 2 infected in human HeLa cells assessed as reduction in virus-induced cytopathic effect at 1 uM treated 0 to 8 hrs post infection and measured after 12 hrs by luminescence based assay; method in brief: as §2

What does the source list for `Cc1ccc(C(=O)CCCCSc2ccc(C3=NCCO3)cc2)s1`?
EC50 (Poliovirus 2 [1]): 8470 nM; EC50 (Poliovirus 3 [2]): 330 nM; EC50 (Poliovirus 1 [3]): 700 nM; EC50 (Poliovirus 1 [4]): > 10000 nM; EC50 (Poliovirus 1 [5]): 8470 nM; EC50 (Poliovirus 1 [6]): 2800 nM; EC50 (Poliovirus 3 [7]): 1500 nM; EC50 (Poliovirus 2 [8]): 1260 nM; EC50 (Poliovirus 1 [9]): 8470 nM; Activity (Poliovirus 2 [10]): inactive; EC50 (Poliovirus 1 [11]): 7430 nM; EC50 (Poliovirus 2 [12]): 5330 nM; EC50 (Poliovirus 2 [13]): 2370 nM; EC50 (Poliovirus 2 [14]): 2930 nM; EC50 (Poliovirus 2 [15]): 4330 nM; EC50 (Poliovirus 1 [16]): 8070 nM; EC50 (Poliovirus 2 [17]): 137 nM; EC50 (Poliovirus 1 [18]): 5630 nM; EC50 (Poliovirus 2 [19]): 2470 nM; EC50 (Poliovirus 1 [20]): 6470 nM; EC50 (Poliovirus 2 [21]): 1000 nM; Activity (Poliovirus 2 [22]): Active

With `Cc1ccc(C(=O)CCC/C=C/c2ccc(C3=NCCO3)cc2)s1` as the molecule, how does the EC50 (Poliovirus 2 [1]) read?
The EC50 was 190 nM.

What about the EC50 (Poliovirus 3 [2]) of the same molecule?
The EC50 was 53 nM.

And the EC50 (Poliovirus 1 [3])?
The EC50 was 340 nM.

And the EC50 (Poliovirus 1 [4])?
The EC50 was 70 nM.

And the EC50 (Poliovirus 1 [5])?
The EC50 was 400 nM.

And the EC50 (Poliovirus 1 [6])?
Its EC50 is 40 nM.

What about the EC50 (Poliovirus 3 [7]) of the same molecule?
The EC50 was 30 nM.

What about the EC50 (Poliovirus 2 [8]) of the same molecule?
The EC50 was 30 nM.

What about the EC50 (Poliovirus 1 [9]) of the same molecule?
The EC50 was 270 nM.

And the EC50 (Poliovirus 1 [11])?
The EC50 was 580 nM.

And the Activity (Poliovirus 2 [23])?
The Activity was “Active”.

And the EC50 (Poliovirus 2 [12])?
The EC50 was 30 nM.

And the EC50 (Poliovirus 2 [13])?
Its EC50 is 20 nM.

And the EC50 (Poliovirus 2 [14])?
Its EC50 is 240 nM.

What about the EC50 (Poliovirus 2 [15]) of the same molecule?
Its EC50 is 40 nM.

And the EC50 (Poliovirus 1 [16])?
Its EC50 is 370 nM.

What about the EC50 (Poliovirus 2 [17]) of the same molecule?
The EC50 was 27 nM.

What about the EC50 (Poliovirus 1 [18]) of the same molecule?
Its EC50 is 220 nM.

And the EC50 (Poliovirus 2 [19])?
The EC50 was 20 nM.

And the EC50 (Poliovirus 1 [20])?
The EC50 was 280 nM.

And the EC50 (Poliovirus 2 [21])?
Its EC50 is 20 nM.

Which EC50 (Poliovirus 2 [1]) does the source give for `Cc1ccc(C(=O)CCCCOc2ccc(C3=NCCO3)cc2)s1` here?
Its EC50 is 450 nM.

And the EC50 (Poliovirus 3 [2])?
The EC50 was 367 nM.

And the EC50 (Poliovirus 1 [3])?
Its EC50 is 12500 nM.

What about the EC50 (Poliovirus 1 [4]) of the same molecule?
Its EC50 is greater than 100000 nM.

What about the EC50 (Poliovirus 1 [5]) of the same molecule?
The EC50 was 4610 nM.

What about the EC50 (Poliovirus 1 [6]) of the same molecule?
The EC50 was 40 nM.

And the EC50 (Poliovirus 3 [7])?
Its EC50 is 270 nM.

What about the EC50 (Poliovirus 2 [8]) of the same molecule?
The EC50 was greater than 100000 nM.

And the EC50 (Poliovirus 1 [9])?
The EC50 was 3620 nM.

And the Activity (Poliovirus 2 [10])?
Its Activity is “inactive”.

What about the EC50 (Poliovirus 1 [11]) of the same molecule?
The EC50 was 8410 nM.

What about the EC50 (Poliovirus 2 [12]) of the same molecule?
The EC50 was 50 nM.

What about the EC50 (Poliovirus 2 [13]) of the same molecule?
The EC50 was 20 nM.

And the EC50 (Poliovirus 2 [14])?
The EC50 was greater than 100000 nM.

What about the EC50 (Poliovirus 2 [15]) of the same molecule?
Its EC50 is 30 nM.

And the EC50 (Poliovirus 1 [16])?
Its EC50 is 3170 nM.

What about the EC50 (Poliovirus 2 [17]) of the same molecule?
Its EC50 is 187 nM.

What about the EC50 (Poliovirus 1 [18]) of the same molecule?
The EC50 was 940 nM.

And the EC50 (Poliovirus 2 [19])?
Its EC50 is 30 nM.

What about the EC50 (Poliovirus 1 [20]) of the same molecule?
Its EC50 is 5750 nM.

And the EC50 (Poliovirus 2 [21])?
The EC50 was 40 nM.

And the Activity (Poliovirus 2 [22])?
Its Activity is “inactive”.
